This is a sample that favours compounds with a hit; in the whole collection about 5.7% have one here.
SKKanGAS inh = inhibitors of SKKanGAS S. pyogenes growth in kanamycin (SK-promoter or general growth effect) | BacTiter-Glo, 6 h | inhibition, % at 7.5 µM | 300,000 tested, 1.3% active | AID 1662;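 active means mean replicate score, as percent of positive control median, at least 50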;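 further: strain carries kanamycin resistance gene driven by streptokinase promoter and grows in 40 µg/ml kanamycin; loss of luminescence reflects streptokinase promoter inhibition or plain growth inhibition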
Beta cell apopt = beta cell apoptosis inhibition; INS-1E cytokine-induced death, ATP luminescence, 48 h; percent of positive-control rescue, neutral wells zero; protection from apoptosis, % (no concentration beside the values); 300,000 tested, 0.8% active;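 active means Every replicate reaches about 75%, or at least half do and their mean reaches it too, limit read from the data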;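 further: higher means more ATP so stronger rescue from cytokine killing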
Mdm2 MdmX PPI = disrupts the human Mdm2-MdmX interaction | O15151+Q00987 | SaOS-2 split-luciferase Mdm2/MdmX complementation, luminescence | inhibition, % at 8 µM | 330,000 tested, 3% active | AID 485346;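 active means inhibition of at least 50% at 8 µM in the primary screen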
CSC inhib = cancer stem cell inhibition; 300,000 tested, 1.1% active; inhibition, % at 7.5 µM; cancer stem cell-like cells viability, luminescence; AID 2717; in the data active means inhibition above about 75%; tested in HMLE shEcad cells
Calb FLC = affects C. albicans growth with fluconazole. C. albicans CaCi-2 (fluconazole-resistant clinical isolate) + fluconazole, Alamar Blue growth, 48 h. AID 1979. growth inhibition, % (no concentration beside the values). 300,000 tested, 0.57% active;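 active means growth inhibition above about 58% in most replicates, limit read from the data, passing the limit was not always enough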;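 further: all wells also contain fluconazole at 8 µg/ml as a sub-toxic cotreatment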
T cruzi repl = blocks replication of Trypanosoma cruzi; T. cruzi beta-gal in NIH3T3, luminescence, 90 h; 300,000 tested, 1.4% active; AID 1885; inhibition, % (no concentration beside the values);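 active means mean inhibition across valid replicates above about 55%, limit read from the data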;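 further: signal also drops with host cell toxicity which is not excluded here; higher percent means less beta-gal luminescence so fewer parasites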
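System: Mouse NIH/3T3 fibroblasts infected with β-gal-expressing T. cruzi Tulahuen C4 | Quantity: NIH/3T3 cells, 5,000 per well | Reagent: 5000 reporter trypomastigotes per well | Dosing: Compound pinned at 50 nL/well, DMSO | Schedule: 3 h host attachment, then at least 90 h co-culture | Detection: GalScreen luminescence, 60 min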
Of the large screens only hits and unclear results are named; the others gave an inactive call.

COc1ccc(N2CCN(c3ncnc4c3[nH]c3ccccc34)CC2)cc1	Beta cell apopt 102.3
CSc1ccccc1C(=O)Nc1cc(C)ccc1C	CSC inhib 78.2
COc1ccc(Cl)cc1S(=O)(=O)N(C)CC(=O)N1CCOCC1	none
FC(F)(F)c1ccc(Oc2ccc3ccccc3c2Br)nc1	SKKanGAS inh 63.0 (no result: CSC inhib)
COc1ccc(-c2cccc3c2NC(=O)C3=O)cc1OC	none (no result: SKKanGAS inh, Beta cell apopt, CSC inhib, Calb FLC, T cruzi repl)
CCCCNc1c(-c2ccc(-c3cccc(Cl)c3)cc2)nc2ccc(Cl)cn12	none (no result: SKKanGAS inh, Calb FLC, T cruzi repl)
COC(=O)c1ccc(/C=C/c2c(-c3ccc(OC)cc3)oc3ccccc23)cc1	CSC inhib 108.8
Cc1ccc(N/C=C/C(=O)c2cccs2)cc1	none
CNS(=O)(=O)c1ccc(NC(=O)c2cnn3c(C(F)F)cc(-c4ccccc4)nc23)cc1	SKKanGAS inh 53

Bioassay records as filed in PubChem.
